Active and inactive are the calls of the source. No cut-off for these calls is given here. Where only a bound is given, the exact number is not on record here.

We go through 24 compounds from ChEMBL document CHEMBL1122437, “beta 1-selective adrenoceptor antagonists. 1. Synthesis and beta-adrenergic blocking activity of a series of binary (aryloxy)propanolamines” (1983).

Assay [1] addresses Beta-1 adrenergic receptor (Cavia porcellus) (UniProt B0FL73).
The target of assay [2] is Beta-2 adrenergic receptor (Cavia porcellus) (UniProt Q8K4Z4).
For assay [3], the species on record is Rattus norvegicus. Kind of assay: Ratio of rat Beta-2 to Beta-1 adrenoceptor antagonism. The class given is functional. In outline:
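Anesthetized, carotid-cannulated rats were given isoprenaline (0.2 µg kg-1 iv) before and after accumulative iv antagonist doses. The β1 value is the iv dose halving the tachycardia, read by cardiotachometer from the pulse. The β2 value is the iv dose halving the depressor response. The ratio compares these two doses.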

Assay [4] has as its system Rattus norvegicus. Kind of assay: Beta-1-adrenoceptor blockade measured as inhibition of tachycardia caused by isoprenaline in anesthetized rats when administered intravenously. The class given is functional. The following applies: iv. In outline:
(§1)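 Anesthetized rats with a catheterized carotid artery for blood pressure. Heart rate was taken from the pulse signal by cardiotachometer. Tachycardia to isoprenaline (0.2 µg kg-1 iv) was recorded before and after accumulative iv doses of antagonist (0.1 mL 100 g-1). The value is the iv dose giving 50% reduction of the isoprenaline tachycardia.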

For assay [5], the target named is Beta-1 adrenergic receptor (Rattus norvegicus) (UniProt P18090). Description: Beta-1 adrenergic receptor blockade measured as inhibition of tachycardia caused by isoprenaline in anesthetized rats when administered intravenously. Type of assay: functional. In outline: as §1
For assay [6] the target is unchanged. Kind of assay: Beta-1 adrenergic receptor blockade measured as inhibition of tachycardia caused by isoprenaline in anesthetized rats when administered intravenously; inactive. Type of assay: functional. In outline:
as §1

For assay [7], the target named is Beta-2 adrenergic receptor (Rattus norvegicus) (UniProt P10608).
Beta-2 adrenergic receptor (Rattus norvegicus), sequence (P10608 whole entry, looked up): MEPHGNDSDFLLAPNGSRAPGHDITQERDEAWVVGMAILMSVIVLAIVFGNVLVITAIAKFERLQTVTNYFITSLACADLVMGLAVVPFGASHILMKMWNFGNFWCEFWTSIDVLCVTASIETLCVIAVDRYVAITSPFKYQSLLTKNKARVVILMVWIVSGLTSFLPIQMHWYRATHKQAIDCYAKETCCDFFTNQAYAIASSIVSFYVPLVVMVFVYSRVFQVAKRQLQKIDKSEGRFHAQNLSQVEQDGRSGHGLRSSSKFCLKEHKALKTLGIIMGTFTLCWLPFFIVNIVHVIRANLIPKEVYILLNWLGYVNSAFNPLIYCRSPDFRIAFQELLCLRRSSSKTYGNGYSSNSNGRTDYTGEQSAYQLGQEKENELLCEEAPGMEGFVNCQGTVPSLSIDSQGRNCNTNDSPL

Beta-2 adrenergic receptor (Cavia porcellus), sequence (Q8K4Z4 whole entry, looked up): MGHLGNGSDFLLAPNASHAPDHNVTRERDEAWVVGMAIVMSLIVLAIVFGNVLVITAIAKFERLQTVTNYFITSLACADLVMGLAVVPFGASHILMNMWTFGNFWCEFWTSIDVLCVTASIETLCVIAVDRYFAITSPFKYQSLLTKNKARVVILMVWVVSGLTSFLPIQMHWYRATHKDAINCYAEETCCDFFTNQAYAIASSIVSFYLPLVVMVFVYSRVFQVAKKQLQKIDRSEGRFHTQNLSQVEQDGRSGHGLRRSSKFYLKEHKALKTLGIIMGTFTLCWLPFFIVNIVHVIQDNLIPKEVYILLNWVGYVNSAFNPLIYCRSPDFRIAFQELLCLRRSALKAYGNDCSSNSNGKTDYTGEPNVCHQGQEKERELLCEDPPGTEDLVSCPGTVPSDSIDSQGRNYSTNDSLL
Beta-1 adrenergic receptor (Cavia porcellus), sequence (B0FL73 1-467): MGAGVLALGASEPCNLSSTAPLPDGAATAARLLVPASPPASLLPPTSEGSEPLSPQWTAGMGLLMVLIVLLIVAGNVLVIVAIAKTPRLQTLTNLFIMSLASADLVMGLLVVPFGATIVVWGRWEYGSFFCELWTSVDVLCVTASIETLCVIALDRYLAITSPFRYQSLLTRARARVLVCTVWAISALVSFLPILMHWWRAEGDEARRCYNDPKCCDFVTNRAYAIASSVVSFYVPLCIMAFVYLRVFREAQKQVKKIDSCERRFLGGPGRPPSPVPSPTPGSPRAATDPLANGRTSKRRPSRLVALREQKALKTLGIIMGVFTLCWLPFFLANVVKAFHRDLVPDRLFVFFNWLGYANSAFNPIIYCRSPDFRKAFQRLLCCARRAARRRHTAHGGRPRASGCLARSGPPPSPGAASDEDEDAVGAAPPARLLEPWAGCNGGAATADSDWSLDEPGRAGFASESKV
Beta-1 adrenergic receptor (Rattus norvegicus), sequence (P18090 whole entry, looked up): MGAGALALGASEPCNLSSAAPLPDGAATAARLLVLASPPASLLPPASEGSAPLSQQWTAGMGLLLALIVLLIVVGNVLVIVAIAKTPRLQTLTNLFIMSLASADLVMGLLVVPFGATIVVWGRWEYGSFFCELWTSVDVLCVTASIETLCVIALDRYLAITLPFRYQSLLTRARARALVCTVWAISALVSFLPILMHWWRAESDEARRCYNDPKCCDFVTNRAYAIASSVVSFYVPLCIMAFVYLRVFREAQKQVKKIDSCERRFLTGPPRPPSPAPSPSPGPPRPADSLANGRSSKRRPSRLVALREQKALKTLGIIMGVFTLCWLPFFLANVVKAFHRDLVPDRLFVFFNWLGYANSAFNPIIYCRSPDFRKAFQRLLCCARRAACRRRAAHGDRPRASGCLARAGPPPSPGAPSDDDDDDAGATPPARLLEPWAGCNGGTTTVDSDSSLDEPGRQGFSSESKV

Consider `CC(C)NC[C@@H](O)COc1ccccc1OCCCCCCCCCCCCOc1ccccc1OC[C@@H](O)CNC(C)C`, for which the figures for the Affinity constant in assay [1] and in assay [2] were 1 µM and 0.015 µM, respectively.
A word on the ED50: it is the midpoint of the dose-response relation. For `CC(C)NC[C@H](O)COc1cccc(OCCCOc2cccc(OC[C@@H](O)CNC(C)C)c2)c1`, the Ratio in the assay listed under Rattus norvegicus [3] stood at 1.56. Moreover, the Affinity constant worked out at 0.7 µM in assay [1] and 0.007 µM in assay [2]. This compound also came in with an ED50 in the assay on Rattus norvegicus [4] of 0.653 mg/kg.
With `CC(C)NC[C@@H](O)COc1ccccc1OCCOCCOCCOc1ccccc1OC[C@@H](O)CNC(C)C`, the ED50 in assay [5] is 0.082 mg/kg. Also, the Ratio in the assay filed under Rattus norvegicus [3] turned out to be 1.35. Besides, the Affinity constant came out at 0.06 µM in assay [1] and 0.00085 µM in assay [2].
In the case of `CC(C)NC[C@H](O)COc1ccc(OCCOCCOc2ccc(OC[C@@H](O)CNC(C)C)cc2)cc1`, the Ratio in the assay filed under Rattus norvegicus [3] was found to be 192. Also, the Affinity constant is 0.01 µM in assay [1] and 0.36 µM in assay [2]. Moreover, in the assay with Rattus norvegicus [4], the 50% effect level (ED50) was put at a dose of 0.052 mg/kg.
In the case of `CC(C)NC[C@H](O)COc1ccc(OCCCCCCCCCCCCCCOc2ccc(OC[C@@H](O)CNC(C)C)cc2)cc1`, the Affinity constant in assay [1] was 2.2 µM; in assay [2] it was over 10 µM.
On the same counts, the results for `CC(C)NC[C@@H](O)COc1ccccc1OCCCCCCCCCCCCCCOc1ccccc1OC[C@@H](O)CNC(C)C` are 0.2 µM and 1 µM.
`CC(C)NC[C@H](O)COc1ccc(OCCOCCOCCOCCOc2ccc(OC[C@@H](O)CNC(C)C)cc2)cc1` displayed an ED50 in assay [5] of 0.282 mg/kg. In addition, the Ratio in the assay filed under Rattus norvegicus [3] is over 70. The values for the Affinity constant in assay [1] and in assay [2] were 0.1 µM and 0.23 µM, respectively.
On to `CC(C)NC[C@@H](O)COc1ccccc1OCCCCCCOc1ccccc1OC[C@@H](O)CNC(C)C`, for which the Ratio in the assay listed under Rattus norvegicus [3] was found to be 0.13. Also, the Affinity constant in assay [1] is 0.003 µM; in assay [2], 0.4 µM. This compound came in with an ED50 in the assay with Rattus norvegicus [4] of 0.399 mg/kg.
Regarding `CC(C)NC[C@H](O)COc1ccccc1OCC(O)COc1ccccc1OC[C@@H](O)CNC(C)C`, the Ratio in the assay filed under Rattus norvegicus [3] was found to be 0.045. The Affinity constant is 0.65 µM in assay [1] and 4.4e-05 µM in assay [2]. In the assay with Rattus norvegicus [4], the 50% effect level (ED50) was put at a dose of 0.993 mg/kg.
As for `CC(C)NC[C@H](O)COc1ccc(OCCCCCCOc2ccc(OC[C@@H](O)CNC(C)C)cc2)cc1`, the Ratio in the assay listed under Rattus norvegicus [3] came to 3.3. The Affinity constant was 0.01 µM in assay [1] and over 10 µM in assay [2]. This compound returned an ED50 in the assay with Rattus norvegicus [4] of 0.776 mg/kg.
As to `CC(C)NC[C@H](O)COc1cccc(OCCOCCOc2cccc(OC[C@@H](O)CNC(C)C)c2)c1`, the Affinity constant turned out to be 1 µM in assay [1] and 0.031 µM in assay [2].
With `CC(C)NC[C@H](O)COc1ccc(OCCCCCCCCCCOc2ccc(OC[C@@H](O)CNC(C)C)cc2)cc1`, the ED50 entry in assay [6] and in assay [7] was “inactive” each time. The results for the Affinity constant in assay [1] and in assay [2] were 0.022 µM and over 10 µM, respectively.
In assay [5], `CC(C)NC[C@@H](O)COc1ccccc1OCCCCCCCCCCOc1ccccc1OC[C@@H](O)CNC(C)C` registered an ED50 of 0.491 mg/kg. Also, the Ratio in the assay listed under Rattus norvegicus [3] amounted to 0.26. In addition, the results for the Affinity constant in assay [1] and in assay [2] were 0.004 µM and 0.17 µM, respectively.
On the same counts, the results for `CC(C)NC[C@H](O)COc1ccccc1OCCOCCOCCOCCOc1ccccc1OC[C@@H](O)CNC(C)C` are 0.029 mg/kg, 0.55, 0.055 µM and 4e-05 µM.
Turning to `CC(C)NC[C@H](O)COc1ccccc1OCCOCCOc1ccccc1OC[C@@H](O)CNC(C)C`, the Ratio in the assay listed under Rattus norvegicus [3] was 0.39. Also, the Affinity constant in assay [1] is 0.15 µM; in assay [2] it was 0.015 µM. In addition, the ED50 in the assay with Rattus norvegicus [4] was found to be 0.384 mg/kg.
On to `CC(C)NC[C@H](O)COc1ccc(OCCOCCOCCOc2ccc(OC[C@@H](O)CNC(C)C)cc2)cc1`, for which it took a dose of 0.05 mg/kg to reach the 50% effect level in assay [5] (ED50). Also, in the assay filed under Rattus norvegicus [3], the Ratio worked out at 185. Moreover, the results for the Affinity constant in assay [1] and in assay [2] were 0.01 µM and 0.03 µM, respectively.
Turning to `CC(C)NC[C@H](O)COc1ccccc1OCCCOc1ccccc1OC[C@@H](O)CNC(C)C`, the Ratio in the assay filed under Rattus norvegicus [3] was 0.22. Besides, the Affinity constant worked out at 0.035 µM in assay [1] and 0.00064 µM in assay [2]. The compound also gave an ED50 in the assay on Rattus norvegicus [4] of 0.768 mg/kg.
Regarding `CC(C)NC[C@@H](O)COc1ccccc1OCCCCCCCCCCCCCCCCCCCCOc1ccccc1OC[C@@H](O)CNC(C)C`, the Affinity constant was 1.5 µM in assay [1] and over 10 µM in assay [2].
On the same counts, the results for `CC(C)NC[C@H](O)COc1ccc(OCCCCCCCCOc2ccc(OC[C@@H](O)CNC(C)C)cc2)cc1` are 0.44 µM and 1.5 µM.
Turning to `CC(C)NCC(O)COc1cccc2ccccc12` (stereo not given) [PROPRANOLOL], it took a dose of 0.143 mg/kg to reach the 50% effect level in the assay on Rattus norvegicus [4] (ED50).
On to `CC(C)NC[C@H](O)COc1ccc(OCCCOc2ccc(OC[C@@H](O)CNC(C)C)cc2)cc1`, for which the Ratio in the assay listed under Rattus norvegicus [3] is over 1.74. In addition, the results for the Affinity constant in assay [1] and in assay [2] were 0.2 µM and 0.24 µM, respectively. Also, the ED50 in the assay with Rattus norvegicus [4] came out at 1.15 mg/kg.
`CC(C)NC[C@H](O)COc1ccc(OCCCCCCCCCCCCOc2ccc(OC[C@@H](O)CNC(C)C)cc2)cc1`: the Affinity constant in assay [1] was determined as 0.1 µM; in assay [2] it was 10 µM.
On the same counts, the results for `CC(C)NC[C@H](O)COc1ccc(OCCCCCCCCCCCCCCCCCCCCOc2ccc(OC[C@@H](O)CNC(C)C)cc2)cc1` are 2.5 µM and 0.42 µM.
In the same order, the values of `CC(C)NC[C@@H](O)COc1ccccc1OCCCCCCCCOc1ccccc1OC[C@@H](O)CNC(C)C` are 0.007 µM and 0.046 µM.
